Reference: ChEMBL document CHEMBL1121917, “Structure--activity relationships in a broad-spectrum anthelmintic series. Acid chloride phenylhydrazones. 1. Aryl substitutions and chloride variations” (1981)

Key:
Ovis aries [1] = assay: Percent reduction in Nematodirus eggs per gram, after treatment with 300 mg/kg dose of compound perorally in sheep; assay type: functional, Egg; conditions: route oral
In short: (§1)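 Naturally parasitized lambs were dosed orally at the stated mg/kg. Dosing was either as a suspension of finely ground compound by stomach tube, or as ground compound weighed into gelatin capsules and given by balling gun. Activity was scored by the clinical test method: the decrease in posttreatment helminth eggs per gram.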

Ovis aries [2] = assay: Percent reduction in Trichuris eggs per gram, after treatment with 100 mg/kg dose of compound perorally in sheep; assay type: functional, Egg; conditions: route oral
In short: (§2)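 Naturally parasitized lambs, dosed orally either with a suspension by stomach tube or with finely ground compound in gelatin capsules by balling gun. Activity was scored by the clinical test method, meaning a significant fall in helminth egg counts after treatment.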

Ovis aries [3] = assay: Percent reduction in Cooperia eggs per gram, after treatment with 400 mg/kg dose of compound perorally in sheep; assay type: functional, Egg; conditions: route oral
In short: (§3)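 Naturally parasitized lambs received compound orally, either as the aqueous suspension by stomach tube or as finely ground powder in gelatin capsules by balling gun. Activity was judged by the clinical test method, as a significant decrease in posttreatment helminth egg counts.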

Ovis aries [4] = assay: Percent reduction in Haemonchus eggs per gram, after treatment with 400 mg/kg dose of compound perorally in sheep; assay type: functional, Egg; conditions: route oral; in short: as §1
Canis familiaris [5] = species on record: Canis familiaris; assay: percent reduction in Uncinaria eggs per gram, after oral treatment of 50 mg/dog dose of compound in a single treatment; assay type: functional, Canis lupus familiaris, Egg
In short: (§4)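 Dogs naturally infected with Toxascaris leonina were experimentally infected with mixed Ancylostoma caninum and Uncinaria stenocephala larvae. Finely ground compound was given orally in gelatin capsules. Three egg count determinations were made before and three after treatment in each experiment.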

Ovis aries [6] = assay: Percent reduction in Strongyloides eggs per gram, after treatment with 100 mg/kg dose of compound perorally in sheep; assay type: functional, Egg; conditions: route oral; in short: as §2
Ovis aries [7] = assay: Percent reduction in Ostertagia eggs per gram, after treatment with 100 mg/kg dose of compound perorally in sheep; assay type: functional, Egg; conditions: route oral; in short: as §1
Ovis aries [8] = assay: Percent reduction in Strongyloides eggs per gram, after treatment with 300 mg/kg dose of compound perorally in sheep; assay type: functional, Egg; conditions: route oral; in short: as §2
Canis familiaris [9] = species on record: Canis familiaris; assay: percent reduction in Ancylostoma eggs per gram, after oral treatment of 50 mg/dog dose of compound in a single treatment; assay type: functional, Canis lupus familiaris, Egg
Ovis aries [10] = assay: Percent reduction in Trichuris eggs per gram, after treatment with 400 mg/kg dose of compound perorally in sheep; assay type: functional, Egg; conditions: route oral; in short: as §2
Ovis aries [11] = assay: Percent reduction in Nematodirus eggs per gram, after treatment with 100 mg/kg dose of compound perorally in sheep; assay type: functional, Egg; conditions: route oral; in short: as §1
Ovis aries [12] = assay: Percent reduction in Strongyloides eggs per gram, after treatment with 400 mg/kg dose of compound perorally in sheep; assay type: functional, Egg; conditions: route oral; in short: as §2
Ovis aries [13] = assay: Percent reduction in Trichuris eggs per gram, after treatment with 300 mg/kg dose of compound perorally in sheep; assay type: functional, Egg; conditions: route oral
Ovis aries [14] = assay: Percent reduction in Oesophagostomum eggs per gram, after treatment with 400 mg/kg dose of compound perorally in sheep; assay type: functional, Egg; conditions: route oral; in short: as §1
Canis familiaris [15] = species on record: Canis familiaris; assay: percent reduction in Toxascaris eggs per gram, after oral treatment of 150 mg/dog dose of compound in a single treatment; assay type: functional, Canis lupus familiaris, Egg
Ovis aries [16] = assay: Percent reduction in Trichostrongylus eggs per gram, after treatment with 300 mg/kg dose of compound perorally in sheep; assay type: functional, Egg; conditions: route oral
Canis familiaris [17] = species on record: Canis familiaris; assay: percent reduction in Uncinaria eggs per gram, after oral treatment of 100 mg/dog dose of compound in a single treatment; assay type: functional, Canis lupus familiaris, Egg
Ovis aries [18] = assay: Percent reduction in Ostertagia eggs per gram, after treatment with 300 mg/kg dose of compound perorally in sheep; assay type: functional, Egg; conditions: route oral; in short: as §2
Mus musculus [19] = species on record: Mus musculus; assay: Percent clearance of Syphacaia obvelata from mouse after oral treatment of 1.87 mg/mouse/day; assay type: functional
In short: (§5)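 Mice naturally carrying Syphacia obvelata were experimentally infected with Nematospiroides dubius and Hymenolepis nana, then grouped after a 2-week prepatency. Finely ground compound was suspended in aqueous 0.10% carboxymethylcellulose, 0.04% polysorbate 80 and 0.0042% polyparaben, and 0.1 mL was given orally by cannula once daily for 4 days to five mice. Necropsy followed 2 days later, scoring presence or absence of each parasite. Control clearance was subtracted from the treated clearance.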

Ovis aries [20] = assay: Percent reduction in Nematodirus eggs per gram, after treatment with 400 mg/kg dose of compound perorally in sheep; assay type: functional, Egg; conditions: route oral; in short: as §1
Ovis aries [21] = assay: Percent reduction in Trichostrongylus eggs per gram, after treatment with 400 mg/kg dose of compound perorally in sheep; assay type: functional, Egg; conditions: route oral; in short: as §2
Canis familiaris [22] = species on record: Canis familiaris; assay: percent reduction in Uncinaria eggs per gram, after oral treatment of 150 mg/dog dose of compound in a single treatment; assay type: functional, Canis lupus familiaris, Egg
Canis familiaris [23] = species on record: Canis familiaris; assay: percent reduction in Ancylostoma eggs per gram, after oral treatment of 150 mg/dog dose of compound in a single treatment; assay type: functional, Canis lupus familiaris, Egg
Mus musculus [24] = species on record: Mus musculus; assay: Percent clearance of Nematospiroides dubius from mouse after oral treatment of 1.875 mg/mouse/day; assay type: functional; in short: as §5
Ovis aries [25] = assay: Percent reduction in Ostertagia eggs per gram, after treatment with 400 mg/kg dose of compound perorally in sheep; assay type: functional, Egg; conditions: route oral; in short: as §2
Canis familiaris [26] = species on record: Canis familiaris; assay: percent reduction in Toxascaris eggs per gram, after oral treatment of 50 mg/dog dose of compound in a single treatment; assay type: functional, Canis lupus familiaris, Egg; in short: as §4
Ovis aries [27] = assay: Percent reduction in Oesophagostomum eggs per gram, after treatment with 100 mg/kg dose of compound perorally in sheep; assay type: functional, Egg; conditions: route oral; in short: as §1
Ovis aries [28] = assay: Percent reduction in Haemonchus eggs per gram, after treatment with 100 mg/kg dose of compound perorally in sheep; assay type: functional, Egg; conditions: route oral; in short: as §3
Ovis aries [29] = assay: Percent reduction in Haemonchus eggs per gram, after treatment with 300 mg/kg dose of compound perorally in sheep; assay type: functional, Egg; conditions: route oral; in short: as §1
Ovis aries [30] = assay: Percent reduction in Moniezia eggs per gram, after treatment with 400 mg/kg dose of compound perorally in sheep; assay type: functional, Egg; conditions: route oral; in short: as §1
Canis familiaris [31] = species on record: Canis familiaris; assay: percent reduction in Ancylostoma eggs per gram, after oral treatment of 100 mg/dog dose of compound in a single treatment; assay type: functional, Canis lupus familiaris, Egg; in short: as §4
Ovis aries [32] = assay: Percent reduction in Trichostrongylus eggs per gram, after treatment with 100 mg/kg dose of compound perorally in sheep; assay type: functional, Egg; conditions: route oral; in short: as §2

CSc1ccc(/C(Cl)=N/Nc2ccccc2)cc1
Reduction (Ovis aries [1]): 100%
Reduction (Ovis aries [2]): 25%
Reduction (Ovis aries [3]): 100%
Reduction (Ovis aries [4]): 100%
Reduction (Canis familiaris [5]): 86%
Reduction (Ovis aries [6]): 100%
Reduction (Ovis aries [7]): 98%
Reduction (Ovis aries [8]): 100%
Reduction (Canis familiaris [9]): 91%
Reduction (Ovis aries [10]): 38%
Reduction (Ovis aries [11]): 100%
Reduction (Ovis aries [12]): 100%
Reduction (Ovis aries [13]): 73%
Reduction (Ovis aries [14]): 100%
Reduction (Canis familiaris [15]): 100%
Reduction (Ovis aries [16]): 100%
Reduction (Canis familiaris [17]): 99%
Reduction (Ovis aries [18]): 100%
Parasite_Clearance (Mus musculus [19]): 100%
Reduction (Ovis aries [20]): 100%
Reduction (Ovis aries [21]): 100%
Reduction (Canis familiaris [22]): 91%
Reduction (Canis familiaris [23]): 84%
Parasite_Clearance (Mus musculus [24]): 100%
Reduction (Ovis aries [25]): 100%
Reduction (Canis familiaris [26]): 69%
Reduction (Ovis aries [27]): 100%
Reduction (Ovis aries [28]): 98%
Reduction (Ovis aries [29]): 100%
Reduction (Ovis aries [30]): 100%
Reduction (Canis familiaris [31]): 94%
Reduction (Ovis aries [32]): 98%
